Data published in ChEMBL document CHEMBL4765486, “Novel Nonsecosteroidal Vitamin D Receptor Modulator Combined with Gemcitabine Enhances Pancreatic Cancer Therapy through Remodeling of the Tumor Microenvironment” (J Med Chem, 2021).
pIC50: −log10 of the molar value. The source made the active and inactive calls. Unless noted, the calls are words filed in the database; no cut-off is given here.

Experiments:
LTC-14 [1] = test: Inhibition of rat LTC-14 cells activation assessed decrease in TGF-beta1 induced collagen 1 protein expression at 0.5 uM incubated for 24 hrs by Western blot analysis; format: functional, cell-based
In short: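 LTC-14 cells were treated for 24 h with compound (0.5 μM) plus TGF-β1 (0.5 ng/mL in the text, 5 ng/mL in the methods). Lysates were run on 10% SDS-PAGE, transferred to PVDF and probed with rabbit anti-collagen I, with β-actin as reference. Bands were quantified by densitometry versus TGF-β1 alone.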

[2] = Cytotoxicity against rat DSL-6A/C1 cells assessed as reduction in cell proliferation at 0.5 uM incubated for 24 hrs by MTT assay; format: cell-based; conditions: dsl-6a/c1, 24 h
[3] = target: T1, Vitamin D3 receptor (Homo sapiens) (UniProt P11473); test: Binding affinity to VDR (unknown origin) at 1 uM by fluorescence polarization assay relative to calcipotriol
T1 sequence (whole entry): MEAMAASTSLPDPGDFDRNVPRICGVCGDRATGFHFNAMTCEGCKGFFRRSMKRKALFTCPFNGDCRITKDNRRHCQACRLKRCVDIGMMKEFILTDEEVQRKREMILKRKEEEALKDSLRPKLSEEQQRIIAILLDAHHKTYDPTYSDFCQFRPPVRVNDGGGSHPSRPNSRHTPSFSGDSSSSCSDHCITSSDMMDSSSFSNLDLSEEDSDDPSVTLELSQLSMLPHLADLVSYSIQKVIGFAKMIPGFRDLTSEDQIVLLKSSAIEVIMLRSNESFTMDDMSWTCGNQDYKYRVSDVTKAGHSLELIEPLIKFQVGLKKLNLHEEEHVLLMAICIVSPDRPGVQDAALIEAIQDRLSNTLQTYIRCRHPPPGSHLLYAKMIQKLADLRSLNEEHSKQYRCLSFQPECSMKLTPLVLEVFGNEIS
In short: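 PolarScreen VDR competitor fluorescence polarization assay with compounds at 1 μM in triplicate. Read-out used 535 nm excitation and 590 nm emission filters.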

LTC-14 [4] = test: Inhibition of rat LTC-14 cells interaction with DSL-6A/C1 cells in conditioned media assessed as inhibition of PDGF-A protein expression at 0.5 uM measured after 24 hrs by Western blot analysis; format: functional, cell-based
In short: (§1)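 LTC-14 cells were treated for 24 h with DSL-6A/C1 conditioned medium plus compound (0.5 μM). Proteins were separated on 10% SDS-PAGE, transferred to PVDF and probed with rabbit anti-PDGF-A or anti-POSTN, with β-actin as loading reference.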

LTC-14 [5] = test: Inhibition of rat LTC-14 cells activation assessed as inhibition of Hgf mRNA expression at 0.5 uM treated under conditioned media of DSL-6A/C1 cells for 24 hrs by q-PCR analysis; format: functional, cell-based
In short: (§2)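 LTC-14 PSCs were exposed for 24 h to conditioned medium from rat DSL-6A/C1 cancer cells containing compound at 0.5 μM. Pdgfa, Pdgfb, Fgf2, Hgf and Periodin mRNA were quantified by RT-qPCR. Three repeats, mean ± SD versus CM alone.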

LTC-14 [6] = test: Inhibition of rat LTC-14 cells activation assessed as inhibition of PDGFA mRNA expression at 0.5 uM treated under conditioned media of DSL-6A/C1 cells for 24 hrs by q-PCR analysis; format: functional, cell-based; in short: as §2
Mus musculus = test: Inhibition of GFP-tagged rat LTC-14 cells activation in BALB/c nude mouse xenografted along with luciferase-tagged DSL-6A/C1-Luc cells assessed as reduction in alpha-smooth muscle actin expression in tumor at 500 ug/kg, ip administered once every 3 days for 12 days coadministered with gemcitabine at 100 mg/kg by DAPI staining based laser confocal scanning microscopy; format: functional, organism-based; conditions: dose 500.0 µg/kg, time 12.0 day
In short: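 Tumours were taken from orthotopic co-inoculated nude mice given gemcitabine 100 mg/kg plus compound (500 μg/kg) or calcipotriol (60 μg/kg) ip for 12 days. Sections were fixed in 4% PFA, permeabilised with 0.5% Triton X-100 and blocked in 5% BSA. They were incubated with anti-α-SMA overnight at 4 °C, then an Alexa Fluor 594 secondary for 1 h at 37 °C, DAPI-counterstained and imaged by confocal microscopy.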

LTC-14 [7] = test: Inhibition of rat LTC-14 cells activation assessed decrease in TGF-beta1 induced Acta2 mRNA expression at 0.5 uM incubated for 24 hrs by q-PCR analysis; format: functional, cell-based
In short: (§3)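 Immortalized rat PSC line LTC-14, about 1×10^5 cells per well, was grown 24 h at 37 °C in 5% CO2. Cells then received compound (0.5 μM) plus TGF-β1 for 24 h; TGF-β1 is stated as 0.5 ng/mL in the text and 5 ng/mL in the methods. Col1a1 and Acta2 mRNA were measured by RT-qPCR. Mean ± SD versus TGF-β1 alone.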

LTC-14 [8] = test: Inhibition of rat LTC-14 cell activation assessed decrease in TGF-beta1 induced Colla1 mRNA expression at 0.5 uM incubated for 24 hrs by q-PCR analysis; format: functional; in short: as §3
DSL-6A/C1 [9] = test: Antiproliferative activity against rat DSL-6A/C1 cells assessed as reduction in cell viability at 0.5 uM treated with conditioned media of LTC-14 cells for 24 hrs by MTT assay; format: functional, cell-based
In short: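 Rat pancreatic cancer DSL-6A/C1 cells were cultured in supernatant from LTC-14 PSCs (PSC-CM) with compound added at 0.5 μM for 24 h. Viability was then read by MTT: 4 h incubation with MTT (5 mg/mL stock), absorbance at 570 nm. Run in triplicate, compared with PSC-CM alone.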

LTC-14 [10] = test: Inhibition of rat LTC-14 cells activation assessed as inhibition of PDGFB mRNA expression at 0.5 uM treated under conditioned media of DSL-6A/C1 cells for 24 hrs by q-PCR analysis; format: functional, cell-based; in short: as §2
[11] = target: T1, Vitamin D3 receptor (Homo sapiens); test: Agonist activity at VDR (unknown origin) expressed in HEK293 cells co-transfected with pGL4.27-SPP3-Luc and CMV-hRXRalpha and pCMX-Renilla plasmids after 24 hrs by dual luciferase reporter gene assay; format: cell-based; conditions: filed as agonist, dose 0.0001-1 µM
In short: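 HEK293 cells in 48-well plates were transfected per well with 40 ng TK-Spp×3-LUC reporter, 20 ng pCMX-Renilla, 30 ng pENTER-CMV-hRXRα and 100 ng pCMX-VDR using Lipofectamine 2000. Compounds were added 8 h post-transfection, and dual-luciferase activity was read 24 h later. Firefly signal was normalised to Renilla. The experiment was run three times.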

Vitamin D3 receptor = target: T2, Vitamin D3 receptor (Homo sapiens, UniProt P11473); test: Binding affinity to VDR (unknown origin) by fluorescence polarization assay
T2 sequence (P11473 whole entry): T1 sequence (whole entry)
In short: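 Competitive VDR binding was measured by PolarScreen fluorescence polarization, in triplicate.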

LTC-14 [12] = test: Inhibition of rat LTC-14 cells activation assessed as inhibition of Fgf mRNA expression at 0.5 uM treated under conditioned media of DSL-6A/C1 cells for 24 hrs by q-PCR analysis; format: functional, cell-based; in short: as §2
LTC-14 [13] = test: Inhibition of rat LTC-14 cells activation assessed as inhibition of Periodin-mRNA expression at 0.5 uM treated under conditioned media of DSL-6A/C1 cells for 24 hrs by q-PCR analysis; format: functional, cell-based; in short: as §2
DSL-6A/C1 [14] = test: Antiproliferative activity against rat DSL-6A/C1 cells assessed as reduction in cell viability at 0.5 uM incubated for 24 hrs compound treated LTC-14-CM cells by MTT assay; format: functional, cell-based
In short: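 LTC-14 PSCs were pretreated with compound for 24 h. Their collected supernatant was used to culture DSL-6A/C1 cells, and proliferation was read by MTT: 4 h incubation with MTT (5 mg/mL stock), absorbance at 570 nm. Run in triplicate, compared with untreated PSC-CM.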

DSL-6A/C1 [15] = test: Potentiation of gemcitabine-induced antitumor activity against luciferase-tagged rat DSL-6A/C1 cells and GFP-tagged LTC-14 cells co-inoculated in orthotropic xenograft BALB/c nude mouse model of pancreatic cancer assessed as reduction in tumor volume at 500 ug/kg, ip administered once every 3 days for 12 days coadministered with gemcitabine at 100 mg/kg and measured after 3 days post last dose by IVIS optical imaging analysis; format: functional, organism-based; conditions: dose 500.0 µg/kg, time 12.0 day
In short: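 DSL-6A/C1-luci and LTC-14-GFP cells were co-inoculated orthotopically into the pancreas of nude mice, n=5 per group. Treatment began 7 days after grafting (methods) or 14 days (text). Gemcitabine 100 mg/kg ip every 3 days, alone or with compound 500 μg/kg or calcipotriol 60 μg/kg in ethanol/polyoxyethylene castor oil/saline (1:1:18), for 12 days. Tumour growth was followed by bioluminescence imaging.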

LTC-14 [16] = test: Inhibition of rat LTC-14 cells interaction with DSL-6A/C1 cells in conditioned media assessed as inhibition of POSTN protein expression at 0.5 uM measured after 24 hrs by Western blot analysis; format: functional, cell-based; in short: as §1
[17] = Cytotoxicity against rat LTC-14 cells assessed as reduction in cell proliferation incubated for 24 hrs by MTT assay; format: cell-based; conditions: LTC-14, 24 h
LTC-14 [18] = test: Inhibition of rat LTC-14 cells activation assessed as reduction in ECM deposition resulting in doxorubicin accumulation in PSC spheres pretreated with compounds followed by doxorubicin addition by laser confocal microscopy analysis; format: functional, cell-based
In short: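 LTC-14 cells were grown in 3D culture to form PSC spheres and treated with compounds. Fluorescent doxorubicin was then added, and its penetration into the spheres was imaged by laser confocal microscopy. Three repeats, versus untreated control.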

| Compound | RBA ([3]; filed as agonist) [%] | RBA [3] | inhibition (LTC-14 [1]) | Activity [2] | inhibition (LTC-14 [5]) | inhibition (LTC-14 [6]) | inhibition (LTC-14 [7]) | inhibition (LTC-14 [8]) | inhibition (LTC-14 [10]) | inhibition (LTC-14 [12]) | inhibition (LTC-14 [13]) | pIC50 [17] | also measured |
| --- | --- | --- | --- | --- | --- | --- | --- | --- | --- | --- | --- | --- | --- |
| CCn1cc(C(CC)(CC)c2ccc(OCC(C)O)c(C)c2)cc1C(=O)NCC(O)CO (stereo unspecified) | 86 |  | Active | Non-Toxic | Active | Active | Active | Active | Active | Active | Active | < 5.00 | inhibition (LTC-14 [4]): Active; inhibition (Mus musculus): Active; Activity (DSL-6A/C1 [9]): inactive; Activity [11]: Dose-dependent effect; pIC50 (Vitamin D3 receptor): 7.09; Activity (DSL-6A/C1 [14]): Active; TGI (DSL-6A/C1 [15]): Active; inhibition (LTC-14 [16]): Active; inhibition (LTC-14 [18]): Active |
| CCn1cc(C(CC)(CC)c2ccc(OCC(C)O)c(C)c2)cc1C(=O)NCCN1CCCCC1 (stereo unspecified) |  | inactive | Active | Non-Toxic | Active | Active | Active | Active | Active | Active | Active | < 5.00 |  |
| CCCC(O)(CCC)CCCCOc1ccc(C(CC)(CC)c2ccc(C(=O)NCCCN(CC)CC)n2CC)cc1C | 64 |  | Active |  |  |  | Active | Active |  |  |  | < 5.00 |  |

Continued, in another order:

| RBA ([3]; filed as agonist) [%] | RBA [3] | Compound | inhibition (LTC-14 [1]) | Activity [2] | inhibition (LTC-14 [5]) | inhibition (LTC-14 [6]) | inhibition (LTC-14 [7]) | inhibition (LTC-14 [8]) | inhibition (LTC-14 [10]) | inhibition (LTC-14 [12]) | inhibition (LTC-14 [13]) | pIC50 [17] | also measured |
| --- | --- | --- | --- | --- | --- | --- | --- | --- | --- | --- | --- | --- | --- |
|  | 36% | CCN(CC)CCNC(=O)c1ccc(C(CC)(CC)c2ccc(OCCC(C)(C)O)c(C)c2)n1CC | Active | Non-Toxic | Active | Active | Active | Active | Active | Active | Active | < 5.00 |  |
|  | 24% | CCn1c(C(=O)NCCN2CCCCC2)ccc1C(CC)(CC)c1ccc(OCCC(C)(C)O)c(C)c1 | Active | Non-Toxic | Active | Active | Active | Active | Active | Active | Active | < 5.00 |  |
| 68 |  | CCn1c(C(=O)NCCN2CCN(C)CC2)ccc1C(CC)(CC)c1ccc(OCCC(C)(C)O)c(C)c1 | Active | Non-Toxic | Active | Active | Active | Active | Active | Active | Active | < 5.00 | inhibition (LTC-14 [4]): Active; inhibition (LTC-14 [16]): Active |
|  | 39% | CCN(CC)CCCNC(=O)c1ccc(C(CC)(CC)c2ccc(OCC(O)C3CC3)c(C)c2)n1CC (stereo unspecified) | Active |  |  |  | Active | Active |  |  |  | < 5.00 |  |
